# How the values were obtained:
# [1] = Cytotoxicity against human KBVIN cells after 72 hrs by SRB assay; format: functional, cell-based
# Procedure, shortened: (§1)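 Cells seeded at 3–5 × 10³ per well in RPMI-1640 with 10% FBS containing a range of sample concentrations, exposed 72 h. Attached cells fixed in cold 50% trichloroacetic acid for 30 min, stained with 0.04% sulforhodamine B for 30 min, bound dye dissolved in 10 mM Tris base, absorbance read at 515 nm. Run in triplicate. KBvin is a vincristine-selected multidrug-resistant KB subline.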
# KB [2] = test: Cytotoxicity against human KB cells after 72 hrs by SRB assay; format: functional, cell-based; procedure, shortened: as §1
# A549 [3] = test: Cytotoxicity against human A549 cells after 72 hrs by SRB assay; format: functional, cell-based; conditions: A549, 72 h; procedure, shortened: as §1
# DU-145 [4] = test: Cytotoxicity against human DU145 cells after 72 hrs by SRB assay; format: functional, cell-based; conditions: DU-145, 72 h; procedure, shortened: as §1
# KB [5] = test: Ratio of etoposide IC50 to compound IC50 for human KB cells; format: functional
# [6] = Ratio of etoposide IC50 to compound IC50 for human KBVIN cells; format: functional
# A549 [7] = test: Ratio of etoposide IC50 to compound IC50 for human A549 cells; format: functional
# DU-145 [8] = test: Ratio of etoposide IC50 to compound IC50 for human DU145 cells; format: functional
smiles,measurement,setting,value
COc1cc([C@@H]2c3cc4c(cc3[C@@H](NC(=S)NC(=O)c3ccccc3)[C@H]3COC(=O)[C@H]23)OCO4)cc(OC)c1O,IC50,[1],9.93 µM
same,IC50,KB [2],8.96 µM
same,IC50,A549 [3],12 µM
same,IC50,DU-145 [4],9.88 µM
COc1cc([C@@H]2c3cc4c(cc3[C@@H](NC(=S)NC(=O)c3ccc(Cl)cc3)[C@H]3COC(=O)[C@H]23)OCO4)cc(OC)c1O,IC50,[1],> 20 µM
same,IC50,KB [2],> 20 µM
same,IC50,A549 [3],> 20 µM
same,IC50,DU-145 [4],> 20 µM
COc1cc([C@@H]2c3cc4c(cc3[C@@H](NC(=S)NC(=O)c3ccc(Cl)cc3)[C@H]3COC(=O)[C@H]23)OCO4)cc(OC)c1OC,IC50,[1],2.01 µM
same,IC50,KB [2],1.2 µM
same,IC50,A549 [3],1.62 µM
same,IC50,DU-145 [4],1.16 µM
COc1cc([C@@H]2c3cc4c(cc3[C@@H](NC(=S)NC(=O)c3ccc(C)cc3)[C@H]3COC(=O)[C@H]23)OCO4)cc(OC)c1OC,IC50,[1],12.2 µM
same,IC50,KB [2],10.5 µM
same,IC50,A549 [3],11.3 µM
same,IC50,DU-145 [4],10.5 µM
COc1cc([C@@H]2c3cc4c(cc3[C@@H](NC(=S)NC(=O)c3ccc([N+](=O)[O-])cc3)[C@H]3COC(=O)[C@H]23)OCO4)cc(OC)c1OC,IC50,[1],1.65 µM
same,IC50,KB [2],1.33 µM
same,IC50,A549 [3],2.06 µM
same,IC50,DU-145 [4],1.57 µM
COc1cc([C@@H]2c3cc4c(cc3[C@@H](NC(=S)NC(=O)c3cccc([N+](=O)[O-])c3)[C@H]3COC(=O)[C@H]23)OCO4)cc(OC)c1OC,IC50,[1],9.86 µM
same,IC50,KB [2],9.27 µM
same,IC50,A549 [3],10.3 µM
same,IC50,DU-145 [4],9.82 µM
COc1cc([C@@H]2c3cc4c(cc3[C@@H](NC(=S)NC(=O)c3cccnc3)[C@H]3COC(=O)[C@H]23)OCO4)cc(OC)c1OC,IC50,[1],16.8 µM
same,IC50,KB [2],14.2 µM
same,IC50,A549 [3],15.5 µM
same,IC50,DU-145 [4],11.4 µM
COc1cc([C@@H]2c3cc4c(cc3[C@@H](NC(=S)NC(=O)c3cnccc3Cl)[C@H]3COC(=O)[C@H]23)OCO4)cc(OC)c1OC,IC50,[1],> 20 µM
same,IC50,KB [2],> 20 µM
same,IC50,A549 [3],> 20 µM
same,IC50,DU-145 [4],> 20 µM
COc1cc([C@@H]2c3cc4c(cc3[C@@H](NC(=S)NC(=O)c3cccnc3Cl)[C@H]3COC(=O)[C@H]23)OCO4)cc(OC)c1OC,IC50,[1],> 20 µM
same,IC50,KB [2],> 20 µM
same,IC50,A549 [3],> 20 µM
same,IC50,DU-145 [4],> 20 µM
COc1cc([C@@H]2c3cc4c(cc3[C@@H](NC(=S)NC(=O)c3cncc(Br)c3)[C@H]3COC(=O)[C@H]23)OCO4)cc(OC)c1OC,IC50,[1],> 20 µM
same,IC50,KB [2],> 20 µM
same,IC50,A549 [3],> 20 µM
same,IC50,DU-145 [4],> 20 µM
COc1cc([C@@H]2c3cc4c(cc3[C@@H](NC(=S)NC(=O)c3cccs3)[C@H]3COC(=O)[C@H]23)OCO4)cc(OC)c1OC,IC50,[1],12.5 µM
same,IC50,KB [2],11.6 µM
same,IC50,A549 [3],12.3 µM
same,IC50,DU-145 [4],11.2 µM
COc1cc([C@@H]2c3cc4c(cc3[C@@H](NC(=S)NC(=O)c3ccco3)[C@H]3COC(=O)[C@H]23)OCO4)cc(OC)c1OC,IC50,[1],> 20 µM
same,IC50,KB [2],> 20 µM
same,IC50,A549 [3],> 20 µM
same,IC50,DU-145 [4],> 20 µM
COc1cc([C@@H]2c3cc4c(cc3[C@@H](NC(=S)NC(=O)c3ccc5ccccc5c3)[C@H]3COC(=O)[C@H]23)OCO4)cc(OC)c1OC,Ratio IC50,KB [5],20
same,Ratio IC50,[6],20
same,Ratio IC50,A549 [7],20
same,Ratio IC50,DU-145 [8],20
same,IC50,[1],0.13 µM
same,IC50,KB [2],0.12 µM
same,IC50,A549 [3],0.11 µM
same,IC50,DU-145 [4],0.099 µM
COc1cc([C@@H]2c3cc4c(cc3[C@@H](NC(=S)NC(=O)c3ccco3)[C@H]3COC(=O)[C@H]23)OCO4)cc(OC)c1O,IC50,[1],9.46 µM
same,IC50,KB [2],8.74 µM
same,IC50,A549 [3],13.7 µM
same,IC50,DU-145 [4],8.49 µM
COc1cc([C@@H]2c3cc4c(cc3[C@@H](NC(=S)NC(=O)c3cccs3)[C@H]3COC(=O)[C@H]23)OCO4)cc(OC)c1O,IC50,[1],9.24 µM
same,IC50,KB [2],8.4 µM
same,IC50,A549 [3],9.82 µM
same,IC50,DU-145 [4],7.34 µM
COc1cc([C@@H]2c3cc4c(cc3[C@@H](NC(=S)NC(=O)c3ccc5ccccc5c3)[C@H]3COC(=O)[C@H]23)OCO4)cc(OC)c1O,IC50,[1],10.3 µM
same,IC50,KB [2],7.23 µM
same,IC50,A549 [3],11.8 µM
same,IC50,DU-145 [4],6.55 µM
COc1cc([C@@H]2c3cc4c(cc3[C@@H](NC(=S)NC(C)=O)[C@H]3COC(=O)[C@H]23)OCO4)cc(OC)c1OC,IC50,[1],13.6 µM
same,IC50,KB [2],13.4 µM
same,IC50,A549 [3],13.1 µM
same,IC50,DU-145 [4],12.3 µM
COc1cc([C@@H]2c3cc4c(cc3[C@@H](NC(=S)NC(=O)C3CCCCC3)[C@H]3COC(=O)[C@H]23)OCO4)cc(OC)c1OC,Ratio IC50,KB [5],20
same,Ratio IC50,[6],20
same,Ratio IC50,A549 [7],20
same,Ratio IC50,DU-145 [8],20
same,IC50,[1],0.098 µM
same,IC50,KB [2],0.32 µM
same,IC50,A549 [3],0.19 µM
same,IC50,DU-145 [4],0.17 µM
COc1cc([C@@H]2c3cc4c(cc3[C@@H](NC(=S)NC(=O)c3ccccc3)[C@H]3COC(=O)[C@H]23)OCO4)cc(OC)c1OC,Ratio IC50,KB [5],20
same,Ratio IC50,[6],20
same,Ratio IC50,A549 [7],20
same,Ratio IC50,DU-145 [8],20
same,IC50,[1],0.81 µM
same,IC50,KB [2],0.9 µM
same,IC50,A549 [3],1.13 µM
same,IC50,DU-145 [4],0.97 µM
COc1cc([C@@H]2c3cc4c(cc3[C@@H](NC(=S)NC(=O)c3ccc(F)cc3)[C@H]3COC(=O)[C@H]23)OCO4)cc(OC)c1OC,IC50,[1],1.38 µM
same,IC50,KB [2],1.44 µM
same,IC50,A549 [3],1.37 µM
same,IC50,DU-145 [4],1.15 µM
COc1cc([C@@H]2c3cc4c(cc3[C@@H](O[C@@H]3O[C@@H]5CO[C@@H](C)O[C@H]5[C@H](O)[C@H]3O)[C@H]3COC(=O)[C@H]23)OCO4)cc(OC)c1O [ETOPOSIDE],IC50,[1],> 20 µM
same,IC50,KB [2],3.88 µM
same,IC50,A549 [3],2.58 µM
same,IC50,DU-145 [4],2.03 µM
